Laboratory results reported in ChEMBL document CHEMBL2169794, “Induction of apoptosis by 3-amino-6-(3-aminopropyl)-5,6-dihydro-5,11-dioxo-11H-indeno[1,2-c]isoquinoline via modulation of MAPKs (p38 and c-Jun N-terminal kinase) and c-Myc in HL-60 human leukemia cells” (J Nat Prod, 2012).
Active and inactive are the calls of the source. The rule behind the calls is not given here.

Tests used:
HL-60 [1] = assay: Antiproliferative activity against human HL60 cells after 72 hrs by MTT assay; format: functional, cell-based; conditions: HL-60, 72 h
How it was run: (§1)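 HL-60 cells seeded at 2×10^4 per well, treated after 24 h with serial dilutions (0.0625-1 µM) for 24, 48, 72 or 96 h; DMSO 0.1% vehicle control. MTT added (final 500 µg/mL) for 4 h, formazan dissolved in DMSO, OD at 540 nm. Inhibition calculated relative to vehicle control after subtracting time-zero reading; IC50 by curve fitting; n = 6 per group.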

HL-60 [2] = assay: Induction of cleaved caspase 7 expression in human HL60 cells at 0.25 to 2 uM incubated for 24 hrs by Western blotting method; format: functional, cell-based
How it was run: (§2)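 HL-60 cells exposed for 24 h to the stated concentrations and lysed; protein measured by Bradford. Lysate (15 µg) run on 12% SDS-PAGE and transferred to PVDF. Blocked in 5% milk/TBST for 1 h, primary antibody overnight at 4 °C, HRP secondary for 2 h at room temperature, chemiluminescent detection.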

HL-60 [3] = assay: Cell cycle arrest in human HL60 cells assessed as accumulation at subG0/G1 phase at 0.5 uM by NIM-DAPI staining based flow cytometry (reference value: 2.8 +/- 0.8%); format: functional
HL-60 [4] = assay: Induction of apoptosis assessed as increase in caspase 9 enzyme activity in human HL60 cells at 1 uM incubated for 24 to 72 hrs by luminometry relative to untreated control; format: functional
How it was run: (§3)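 HL-60 cells treated with serial dilutions in 96-well plates for 24, 48 and 72 h. Luminogenic caspase-3/7, caspase-8 or caspase-9 substrate reagent added for 3 h at room temperature, then luminescence read. Results are expressed as fold over DMSO vehicle control.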

HL-60 [5] = assay: Effect on total p38MAPK protein expression in human HL60 cells at 1 uM incubated for 1 to 24 hrs by Western blot method; format: functional, cell-based
How it was run: (§4)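 HL-60 cells exposed to 1 µM test agent for the indicated times, then lysed. 15 µg protein run on 12% SDS-PAGE, blotted to PVDF, probed overnight at 4 °C with antibodies to phospho- or total ERK1/2, p38 (Thr180/Tyr182), SAPK/JNK (Thr183/Tyr185) or c-Myc. HRP secondary, chemiluminescent read-out.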

HL-60 [6] = assay: Cell cycle arrest in human HL60 cells assessed as accumulation at subG0/G1 phase at 0.25 uM by NIM-DAPI staining based flow cytometry (reference value: 2.8 +/- 0.8%); format: functional
HL-60 [7] = assay: Cell cycle arrest in human HL60 cells assessed as accumulation at subG0/G1 phase at 0.125 uM by NIM-DAPI staining based flow cytometry (reference value: 2.8 +/- 0.8%); format: functional
HL-60 [8] = assay: Cell cycle arrest in human HL60 cells assessed as accumulation at subG0/G1 phase at 0.0625 uM by NIM-DAPI staining based flow cytometry (reference value: 2.8 +/- 0.8%); format: functional
HL-60 [9] = assay: Reduction in mitochondrial transmembrane electric potential in human HL60 cells 1 uM incubated for 96 hrs by DiOC6(3) dye staining based flow cytometry; format: functional, cell-based
How it was run: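 HL-60 cells given DMSO vehicle or 1 µM test agent for 96 h, then loaded with 100 nM DiOC6(3) for 30 min at 37 °C. After washing and resuspension in PBS, the cells were read at once by flow cytometry in FL-1.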

HL-60 [10] = assay: Induction of apoptosis in human HL60 cells assessed as necrotic cells level at 1 uM incubated for 24 hrs by annexinV/7-AAD double staining based flow cytometry (reference value: 3.45%); format: functional
HL-60 [11] = assay: Induction of apoptosis in human HL60 cells assessed as late apoptotic cells level at 2 uM incubated for 24 hrs by annexinV/7-AAD double staining based flow cytometry (reference value: 0.43%); format: functional
HL-60 [12] = assay: Cell cycle arrest in human HL60 cells assessed as accumulation at G2/M phase at 0.25 uM by NIM-DAPI staining based flow cytometry (reference value: 13.2 +/- 2.8%); format: functional
HL-60 [13] = assay: Induction of apoptosis assessed as increase in caspase 8 enzyme activity in human HL60 cells at 1 uM incubated for 24 to 72 hrs by luminometry relative to untreated control; format: functional, cell-based; how it was run: as §3
HL-60 [14] = assay: Induction of cleaved caspase 3 expression in human HL60 cells at 0.25 to 2 uM incubated for 24 hrs by Western blotting method; format: functional, cell-based; how it was run: as §2
HL-60 [15] = assay: Cell cycle arrest in human HL60 cells assessed as accumulation at G2/M phase at 0.5 uM by NIM-DAPI staining based flow cytometry (reference value: 13.2 +/- 2.8%); format: functional
HL-60 [16] = assay: Induction of apoptosis in human HL60 cells assessed as viable cells level at 1 uM incubated for 24 hrs by annexinV/7-AAD double staining based flow cytometry (reference value: 92.44%); format: functional
HL-60 [17] = assay: Induction of PARP cleavage in human HL60 cells 2 uM incubated for 24 hrs by Western blot method; format: functional, cell-based; how it was run: as §2
HL-60 [18] = assay: Antiproliferative activity against human HL60 cells after 24 hrs by MTT assay; format: functional, cell-based; conditions: HL-60, 24 h; how it was run: as §1
HL-60 [19] = assay: Induction of apoptosis in human HL60 cells assessed as early apoptotic cells level at 1 uM incubated for 24 hrs by annexinV/7-AAD double staining based flow cytometry (reference value: 3.68%); format: functional
HL-60 [20] = assay: Down regulation of c-Myc protein expression in human HL60 cells at 1 uM after 2 hrs by Western blot method; format: functional, cell-based; how it was run: as §4
HL-60 [21] = assay: Induction of apoptosis in human HL60 cells assessed as viable cells level at 2 uM incubated for 24 hrs by annexinV/7-AAD double staining based flow cytometry (reference value: 92.44%); format: functional
HL-60 [22] = assay: Induction of apoptosis in human HL60 cells assessed as necrotic cells level at 2 uM incubated for 24 hrs by annexinV/7-AAD double staining based flow cytometry (reference value: 3.45%); format: functional
HL-60 [23] = assay: Cell cycle arrest in human HL60 cells assessed as accumulation at G2/M phase at 0.125 uM by NIM-DAPI staining based flow cytometry (reference value: 13.2 +/- 2.8%); format: functional
HL-60 [24] = assay: Antiproliferative activity against human HL60 cells after 48 hrs by MTT assay; format: functional, cell-based; conditions: HL-60, 48 h; how it was run: as §1
HL-60 [25] = assay: Induction of PARP cleavage in human HL60 cells 1 uM incubated for 24 hrs by Western blot method; format: functional, cell-based; how it was run: as §2
HL-60 [26] = assay: Induction of apoptosis in human HL60 cells assessed as late apoptotic cells level at 1 uM incubated for 24 hrs by annexinV/7-AAD double staining based flow cytometry (reference value: 0.43%); format: functional
HL-60 [27] = assay: Effect on total ERK1/2 protein expression in human HL60 cells at 1 uM incubated for 1 to 24 hrs by Western blot method; format: functional, cell-based; how it was run: as §4
[28] = molecular target: MAP kinase p38 (Homo sapiens) (UniProt O15264+Q15759+Q16539+P53778); assay: Induction of p38 MAPK phosphorylation in human HL60 cells at 1 uM incubated for 1 to 24 hrs by Western blot method; format: cell-based; conditions: HL-60; how it was run: as §4
HL-60 [29] = assay: Cell cycle arrest in human HL60 cells assessed as accumulation at subG0/G1 phase at 1 uM by NIM-DAPI staining based flow cytometry (reference value: 2.8 +/- 0.8%); format: functional
HL-60 [30] = assay: Induction of apoptosis assessed as increase in caspase 3/7 enzyme activity in human HL60 cells at 1 uM incubated for 24 to 72 hrs by luminometry relative to untreated control; format: functional; how it was run: as §3
HL-60 [31] = assay: Induction of apoptosis in human HL60 cells assessed as early apoptotic cells level at 2 uM incubated for 24 hrs by annexinV/7-AAD double staining based flow cytometry (reference value: 3.68%); format: functional
HL-60 [32] = assay: Antiproliferative activity against human HL60 cells after 96 hrs by MTT assay; format: functional, cell-based; conditions: HL-60, 96 h; how it was run: as §1
HL-60 [33] = assay: Effect on total SAPK/JNK protein expression in human HL60 cells at 1 uM incubated for 1 to 24 hrs by Western blot method; format: functional, cell-based; how it was run: as §4
HL-60 [34] = assay: Cell cycle arrest in human HL60 cells assessed as accumulation at G2/M phase at 0.0625 uM by NIM-DAPI staining based flow cytometry (reference value: 13.2 +/- 2.8%); format: functional
[35] = molecular target: c-Jun N-terminal kinase, JNK (Homo sapiens) (UniProt P45983+P53779+P45984); assay: Induction of JNK phosphorylation in human HL60 cells at 1 uM incubated for 1 to 24 hrs by Western blot method; format: cell-based; conditions: HL-60; how it was run: as §4

SMILES: Cl.Cl.NCCCn1c2c(c3ccc(N)cc3c1=O)C(=O)c1ccccc1-2
- IC50 (HL-60 [1]): 150 nM
- Activity (HL-60 [2]): Active
- Activity (HL-60 [3]): 11.1%
- fold change (FC) (HL-60 [4]): 7.8
- Activity (HL-60 [5]): inactive
- Activity (HL-60 [6]): 6.1%
- Activity (HL-60 [7]): 6%
- Activity (HL-60 [8]): 4.6%
- Activity (HL-60 [9]): Active
- Activity (HL-60 [10]): 2.99%
- Activity (HL-60 [11]): 6.27%
- Activity (HL-60 [12]): 45%
- Activity (HL-60 [13]): inactive
- Activity (HL-60 [14]): Active
- Activity (HL-60 [15]): 27.6%
- Activity (HL-60 [16]): 57.62%
- Activity (HL-60 [17]): Active
- IC50 (HL-60 [18]): 800 nM
- Activity (HL-60 [19]): 34.18%
- Activity (HL-60 [20]): Active
- Activity (HL-60 [21]): 37.6%
- Activity (HL-60 [22]): 4.57%
- Activity (HL-60 [23]): 39.6%
- IC50 (HL-60 [24]): 350 nM
- Activity (HL-60 [25]): Active
- Activity (HL-60 [26]): 5.21%
- Activity (HL-60 [27]): inactive
- Activity [28]: Active
- Activity (HL-60 [29]): 26.5%
- fold change (FC) (HL-60 [30]): 12.6
- Activity (HL-60 [31]): 51.56%
- IC50 (HL-60 [32]): 86 nM
- Activity (HL-60 [33]): inactive
- Activity (HL-60 [34]): 22%
- Activity [35]: Active
